The target of one series is T1, CYP1A2 (Homo sapiens, UniProt P05177).
T1 sequence (P05177 1-516): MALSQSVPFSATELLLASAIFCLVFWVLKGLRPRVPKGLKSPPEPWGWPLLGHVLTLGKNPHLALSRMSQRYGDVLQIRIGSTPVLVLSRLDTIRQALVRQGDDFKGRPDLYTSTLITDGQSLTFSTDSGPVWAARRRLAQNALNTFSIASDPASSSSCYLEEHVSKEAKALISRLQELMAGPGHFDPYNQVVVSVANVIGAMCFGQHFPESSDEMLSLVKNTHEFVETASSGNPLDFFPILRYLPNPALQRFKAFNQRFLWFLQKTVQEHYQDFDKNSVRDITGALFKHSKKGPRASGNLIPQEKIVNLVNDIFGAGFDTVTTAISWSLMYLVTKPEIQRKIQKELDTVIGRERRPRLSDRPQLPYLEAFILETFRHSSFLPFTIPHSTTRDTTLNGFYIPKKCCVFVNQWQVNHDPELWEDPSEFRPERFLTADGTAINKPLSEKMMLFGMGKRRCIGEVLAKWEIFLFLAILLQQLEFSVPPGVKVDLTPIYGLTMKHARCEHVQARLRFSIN
Briefly: CYP inhibition in human liver microsomes, 1A2. The class given is in vitro ADME. In general terms: Microsomes from liver hold many membrane-bound enzymes, among them those of drug oxidation.

Another series concerns the target CYP3A4 (Homo sapiens, UniProt P08684). The series is described as follows: CYP inhibition in human liver microsomes, 3A4. Format: in vitro ADME.
For the next series, the target named is CYP2D6 (Homo sapiens, UniProt P10635). The series is described as follows: CYP inhibition in human liver microsomes, 2D6. Format: in vitro ADME.
For another series, the system named is T. cruzi Y luc strain. Format: in vivo, Trypanosoma cruzi. Particulars: posaconazole 20 mg/kg, ip, bid, 4 days; two independent experiments (A, B).
The conditions of series [1]: cited from earlier work.
For the next series, the system named is human 3A4. The settings on record: cited from earlier work.
A further series has as its target CYP2C9 (Homo sapiens, UniProt P11712). Briefly: CYP inhibition in human liver microsomes, 2C9. The class given is in vitro ADME.
The next series in a line: Single dose PK. Particulars: female, Swiss Webster, mouse, plasma, po, 50 mg/kg. Format: in vivo. In short, it runs like this: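 Eight-week-old female Swiss Webster mice were given one oral gavage dose of 50 mg/kg, formulated at 10 mg/mL in 20% solutol/80% water. Nine mice were dosed, with n = 3 plasma samples at about 0.25, 0.5, 1, 2, 4, 6, 8, 12 and 24 h. Plasma protein was precipitated with 5 volumes of acetonitrile and filtered through 0.2 μm, then quantified by LC-MS/MS.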

The nature of series [2]: Solubility in oral dosing vehicles. Format: physicochemical. The settings on record: oral dosing vehicle.
In another series the test system is 2C9. Particulars: read-out: IC50 toward 2C9; cited from earlier work.
The mark [3] stands for this setting: read-out: IC50 against human 3A4, ref 35.
Setting [4] is: read-out: IC50 against human 3A4, ref 67.

Counter-ions that a name gives are not always drawn. Like-named read-outs stand apart in the source and are kept apart here. Bounds are passed on as bounds.

Usually inhibition stands for the change of the read-out against control, counted positive when it falls. A word on the IC50: it is the concentration that inhibits the measured activity by half. One may read the half-life as how long it takes for the measured level to halve. Low values mean rapid decline, high ones slow decline.

CYP2D6, sequence (P10635 whole entry): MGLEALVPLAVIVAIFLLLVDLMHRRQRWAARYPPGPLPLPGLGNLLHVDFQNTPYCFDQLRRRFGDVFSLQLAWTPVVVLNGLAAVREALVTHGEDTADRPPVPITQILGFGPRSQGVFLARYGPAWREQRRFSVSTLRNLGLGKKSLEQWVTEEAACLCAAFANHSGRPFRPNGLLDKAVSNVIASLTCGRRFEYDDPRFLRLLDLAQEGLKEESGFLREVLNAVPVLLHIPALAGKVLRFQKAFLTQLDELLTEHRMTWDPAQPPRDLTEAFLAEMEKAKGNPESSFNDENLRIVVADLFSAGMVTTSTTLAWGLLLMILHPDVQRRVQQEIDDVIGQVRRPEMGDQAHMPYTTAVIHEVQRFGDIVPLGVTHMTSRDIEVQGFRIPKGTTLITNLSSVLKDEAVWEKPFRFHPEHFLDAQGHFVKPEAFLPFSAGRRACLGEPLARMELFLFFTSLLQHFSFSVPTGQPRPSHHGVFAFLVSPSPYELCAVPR
CYP3A4, sequence (P08684 whole entry): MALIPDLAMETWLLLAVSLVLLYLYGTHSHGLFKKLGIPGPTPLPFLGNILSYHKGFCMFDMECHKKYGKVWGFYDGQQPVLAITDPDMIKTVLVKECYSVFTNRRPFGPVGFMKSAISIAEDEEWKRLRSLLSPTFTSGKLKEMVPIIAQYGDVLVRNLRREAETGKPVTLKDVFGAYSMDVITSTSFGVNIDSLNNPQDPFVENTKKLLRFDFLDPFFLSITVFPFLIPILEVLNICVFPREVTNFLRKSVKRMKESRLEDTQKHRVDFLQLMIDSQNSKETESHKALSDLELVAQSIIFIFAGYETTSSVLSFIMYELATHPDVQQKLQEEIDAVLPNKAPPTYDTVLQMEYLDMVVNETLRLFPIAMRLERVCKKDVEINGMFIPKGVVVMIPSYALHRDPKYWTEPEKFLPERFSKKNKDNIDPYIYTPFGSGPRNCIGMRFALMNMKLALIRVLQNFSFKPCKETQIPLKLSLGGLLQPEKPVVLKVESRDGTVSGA
CYP2C9, sequence (P11712 whole entry): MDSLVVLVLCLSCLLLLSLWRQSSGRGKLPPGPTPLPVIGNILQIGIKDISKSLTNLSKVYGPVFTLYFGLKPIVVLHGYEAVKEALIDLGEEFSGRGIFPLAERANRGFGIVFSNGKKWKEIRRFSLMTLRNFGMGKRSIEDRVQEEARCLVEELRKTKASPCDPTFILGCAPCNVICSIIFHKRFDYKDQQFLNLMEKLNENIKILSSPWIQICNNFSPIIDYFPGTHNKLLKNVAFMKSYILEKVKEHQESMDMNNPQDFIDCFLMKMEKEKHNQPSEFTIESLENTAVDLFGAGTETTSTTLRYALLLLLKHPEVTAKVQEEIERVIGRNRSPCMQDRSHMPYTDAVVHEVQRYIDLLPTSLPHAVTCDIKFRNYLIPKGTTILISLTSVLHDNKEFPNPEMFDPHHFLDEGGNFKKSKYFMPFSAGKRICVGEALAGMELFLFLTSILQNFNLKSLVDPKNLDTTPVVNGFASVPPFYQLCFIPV

Turning to `CC[C@@H]([C@H](C)O)n1ncn(-c2ccc(N3CCN(c4ccc(OC[C@@H]5CO[C@@](Cn6cncn6)(c6ccc(F)cc6F)C5)cc4)CC3)cc2)c1=O` [Posaconazole], the inhibition at 1 µM is -11% on CYP1A2, 68% at CYP3A4, -9% on CYP2D6 and -3% at CYP2C9. For the same molecule, the “inhibition of parasitemia, positive control” value in the series with T. cruzi Y luc strain is listed as 94–99%. Besides, the half-life in humans result in series [1] is recorded as “measured in days”. The IC50 in the series with human 3A4 (setting [3]) was 0.35 µM; in the series with human 3A4 (setting [4]), 0.12 µM.
Molecule `O=C(N[C@H](Cc1c[nH]c2ccccc12)C(=O)Nc1ccncc1)c1ccc(-c2ccc(F)c(F)c2)cc1F` [compound 2, (R)-N-(3-(1H-Indol-3-yl)-1-oxo-1-(pyridin-4-ylamino)propan-2-yl)-3,3′,4′-trifluoro-[1,1′-biphenyl]-4-carboxamide] gave a half-life in “Single dose PK” of under 3.3 h.
As for `CC(=O)N1CCN(c2ccc(OCC3COC(Cn4ccnc4)(c4ccc(Cl)cc4Cl)O3)cc2)CC1` (stereo not shown) [ketoconazole], the IC50 in the series on human 3A4 (setting [3]) is 0.04 µM; with human 3A4 (setting [4]) it was 0.008 µM.
For `O=C(N[C@H](Cc1c[nH]c2ccccc12)C(=O)Nc1ccncc1)c1ccc(-c2ccc(F)c(C(F)(F)F)c2)cc1F` [compound 6, (R)-N-(3-(1H-Indol-3-yl)-1-oxo-1-(pyridin-4-ylamino)propan-2-yl)-3,4′-difluoro-3′-(trifluoromethyl)-[1,1′-biphenyl]-4-carboxamide], in the series “Single dose PK”, the half-life was under 3.3 h.
As for `CCO.C[C@@H](c1nc(-c2ccc(C#N)cc2)cs1)[C@@](Cn1cncn1)(OCOP(=O)(O)O)c1ccc(F)cc1F.NCCCC[C@H](N)C(=O)O` [E1224], in series [1], the half-life in humans entry is reported as “measured in days”.
Consider `O=C(N[C@H](Cc1c[nH]c2ccccc12)C(=O)Nc1ccncc1)c1ccc(-c2ccc(F)c(Cl)c2)cc1F` [compound 7, (R)-N-(3-(1H-Indol-3-yl)-1-oxo-1-(pyridin-4-ylamino)propan-2-yl)-3′-chloro-3,4′-difluoro-[1,1′-biphenyl]-4-carboxamide hydrochloride], for which the “solubility in 20% HPβCD” value in series [2] was “fully soluble”.
For the molecule `O=C([C@@H](c1ccc(Cl)cc1)c1cccnc1)N1CCN(c2ccc(C(F)(F)F)cc2)CC1` [EPL-BS1246], the figures for the IC50 in the series on 2C9 and in the series on human 3A4 (read-out: IC50 toward 3A4) were 8 to 9 µM and at least 20 µM, respectively.

Values taken from publication PMC4148169 (Journal of Medicinal Chemistry, 2014).
